Measured values gathered from unrelated publications.
Each line is one published result; the experiments were not run side by side.
Target: Dual specificity mitogen-activated protein kinase kinase 5 (MAP2K5, Homo sapiens, UniProt Q13163)
Sequence (Q13163 1-448, as in one of the studies): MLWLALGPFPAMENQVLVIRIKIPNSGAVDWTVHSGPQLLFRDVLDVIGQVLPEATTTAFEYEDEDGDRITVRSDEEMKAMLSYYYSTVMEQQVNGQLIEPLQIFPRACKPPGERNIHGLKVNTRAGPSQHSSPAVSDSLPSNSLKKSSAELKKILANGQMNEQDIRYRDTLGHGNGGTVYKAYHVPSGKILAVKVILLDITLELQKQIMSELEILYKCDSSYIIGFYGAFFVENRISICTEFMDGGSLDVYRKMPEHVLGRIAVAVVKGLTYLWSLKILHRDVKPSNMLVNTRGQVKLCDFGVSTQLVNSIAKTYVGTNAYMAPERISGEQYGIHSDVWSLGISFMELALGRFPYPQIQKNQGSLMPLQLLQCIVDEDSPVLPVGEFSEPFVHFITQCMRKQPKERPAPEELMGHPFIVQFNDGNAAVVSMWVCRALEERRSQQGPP

SMILES | read-out | mode | technique | tested at | measurement | result
O=C(Nc1cnn(-c2csc(C(=O)NC3COC3)c2)c1)Nc1ccccc1Cl | enzyme activity | inhibitor | – | 5 µM | remaining activity | 98.2%
CC(C)(C)c1nc2c(s1)c1nc(N)ncc1c1ccc(NS(=O)(=O)c3c(F)cccc3F)c(F)c12 | enzyme activity | inhibitor | radiometric | 1 µM | remaining activity | 80%
Nc1ncnc2occ(-c3ccc(NC(=O)Nc4cc(C(F)(F)F)ccc4F)cc3)c12 | cell-free assay | inhibitor | – | 20 µM | remaining signal | 0.15%
COc1cccc2c(NCc3ccccc3)nc(-n3c(N)nc4ccccc43)nc12 | target engagement in cells | inhibitor | chemoproteomics | 20 mM | inhibition | 6.7%
CC(C)(O)c1cncc(-c2nc3ccc(F)cc3n2C2CC2)c1 | cell-free assay | – | competition with immobilised ligand | 1 µM | remaining binding | 100%
CC(C)(C)c1nc(-c2cccc(NS(=O)(=O)c3c(F)cccc3F)c2F)c(-c2ccnc(N)n2)s1 | enzyme activity | inhibitor | radiometric | 1 µM | remaining activity | 90%
CC1=C(C#N)C(c2ccc3c(c2)c(NC(=O)c2ccccc2C)nn3C)C(C#N)=C(C)N1 | cell-free assay | – | competition with immobilised ligand | 1 µM | remaining binding | 79%
Cc1sc(C(=O)NC2COC2)cc1-n1cc(NC(=O)Nc2c(F)cccc2Cl)cn1 | enzyme activity | inhibitor | – | 10 µM | remaining activity | 96.8%
CCCCNc1ncc2c(-c3ccc(F)cc3)nn(C[C@H]3CC[C@H](N)CC3)c2n1 | target engagement in cells | inhibitor | chemoproteomics | 20 mM | inhibition | 83%
Cc1ccc(C(=O)Nc2ccc(CN3CCN(C)CC3)c(C(F)(F)F)c2)cc1C#Cc1cnc2cccnn12 | enzyme activity | inhibitor | – | 23.5 nM | remaining activity | 2.4%
